Measured values as given in ChEMBL document CHEMBL3616442, “Unconventional Knoevenagel-type indoles: Synthesis and cell-based studies for the identification of pro-apoptotic agents” (Eur J Med Chem, 2015).
The source made the active and inactive calls. The calls are words filed in the database; no cut-off is given here.

What was measured:
TK-10 = assay: Growth inhibition of human TK10 cells after 48 hrs by sulforhodamine B assay; assay type: functional; details: TK-10, 48 h
SN12C = assay: Growth inhibition of human SN12C cells after 48 hrs by sulforhodamine B assay; assay type: functional
OVCAR-3 = assay: Growth inhibition of human OVCAR3 cells after 48 hrs by sulforhodamine B assay; assay type: functional; details: OVCAR-3, 48 h
Outline: (§1)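 NCI 60-cell-line screen. Compounds tested at five 10-fold dilutions from 10^-4 to 10^-8 M. Cells exposed for the last 48 h of a 72 h incubation, growth estimated by sulforhodamine B protein assay. GI50 is the concentration giving 50% growth inhibition. Values beyond the tested range are expressed as greater or lesser than the extreme concentration.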

HL-60 [1] = assay: Antiproliferative activity against human HL60 cells after 3 days incubation by alamar blue method; assay type: functional
Outline: (§2)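 HL-60 and K562 grown in RPMI 1640, MCF-7 in DMEM, each with 10% FCS, penicillin G and streptomycin. Seeded at 4x10⁴ (HL-60, K562) or 2x10⁴ (MCF-7) cells per well with serial compound dilutions, incubated 3 days at 37 °C. Alamar blue added for 3 h at 37 °C in the dark, fluorescence read at ex 544/em 590 nm. IC50 versus untreated controls by linear regression.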

MCF7 [2] = assay: Cytotoxicity against human MCF7 cells after 96 hrs by MTT assay; assay type: functional, cell-based; details: MCF7, 96 h
Outline: (§3)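 ATCC cell lines, mycoplasma-free by Hoechst staining. Haematological lines in RPMI-1640, solid-tumour and normal fibroblast lines in their own media, all with 10% FCS and antibiotics, at 37 °C in 5% CO₂. Compounds added as serial dilutions from a 100 mM DMSO stock diluted in medium. Viability by MTT after 96 h at 37 °C. Mean ± SD of three independent determinations.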

NCI-H226 = assay: Growth inhibition of human NCI-H226 cells after 48 hrs by sulforhodamine B assay; assay type: functional; details: NCI-H226, 48 h; outline: as §1
MDA-MB-231 = assay: Growth inhibition of human MDA-MB-231 cells after 48 hrs by sulforhodamine B assay; assay type: functional; details: MDA-MB-231, 48 h; outline: as §1
K562 [3] = assay: Induction of apoptosis in human K562 cells by propidium iodide staining based flow cytometric analysis; assay type: functional; details: TDE = time-dependent effect
Outline: (§4)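 After treatment, cells harvested, fixed in ice-cold 70% ethanol at 4 °C, stained 30 min at 37 °C in the dark with 100 µg/mL propidium iodide plus 10 µg/mL RNase A; 10,000 gated cells analysed at 488 nm with debris excluded; apoptosis followed over time; mean ± S.E.M. of three independent experiments run in triplicate.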

HepG2 = assay: Cytotoxicity against human HepG2 cells after 96 hrs by MTT assay; assay type: functional, cell-based; details: HepG2, 96 h; outline: as §3
Tubulin (Homo sapiens) = Tubulin (Homo sapiens) (UniProt P68371+Q9H4B7+P0DPH7+P68366+Q13509+Q71U36+P04350+Q3ZCM7+P07437+P68363+Q9BQE3+Q6PEY2+Q13885+Q9BVA1+Q9BUF5); assay: Induction of Tubulin depolymerization in human MCF7 cells by immunofluorescence analysis; assay type: cell-based
Outline: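 MCF-7 cells grown and treated on chamber slides, fixed in ice-cold 100% methanol, washed in PBS with 0.1% Triton X-100, blocked 30 min in 5% BSA, then mouse anti-tubulin for 1 h and Alexa 488 secondary for 1 h; DNA counterstained with 0.2 μg/mL propidium iodide for 2 min. Paclitaxel and PBOX-15 served as tubulin controls.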

MCF7 [4] = assay: Growth inhibition of human MCF7 cells after 48 hrs by sulforhodamine B assay; assay type: functional; details: MCF7, 48 h; outline: as §1
[5] = Growth inhibition of human HCC2998 cells after 48 hrs by sulforhodamine B assay; assay type: functional; details: HCC 2998, 48 h; outline: as §1
HL-60 [6] = assay: Induction of apoptosis in human HL60 cells by propidium iodide staining based flow cytometric analysis; assay type: functional; outline: as §4
MCF7 [7] = assay: Induction of cell cycle arrest in human MCF7 cells assessed as accumulation at G2/M phase after 18 hrs by propidium iodide staining based flow cytometric analysis; assay type: functional
Outline: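 Propidium iodide/RNase A flow cytometry of ethanol-fixed cells, 10,000 gated events at 488 nm; G2/M fraction measured after 18 h treatment (HL-60, MCF-7) or 24 h (K562); mean ± S.E.M. of three independent experiments.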

MCF7 [8] = assay: Induction of apoptosis in human MCF7 cells by propidium iodide staining based flow cytometric analysis; assay type: functional; details: TDE = time-dependent effect; outline: as §4
[9] = Growth inhibition of human LOXIMVI cells after 48 hrs by sulforhodamine B assay; assay type: functional; details: LOX IMVI; outline: as §1
MRC5 = assay: Cytotoxicity against human MRC5 cells after 96 hrs by MTT assay; assay type: cell-based; details: MRC5, 96 h; outline: as §3
HOP-62 = assay: Growth inhibition of human HOP62 cells after 48 hrs by sulforhodamine B assay; assay type: functional; details: HOP-62, 48 h; outline: as §1
CCRF-SB = assay: Cytotoxicity against human CCRF-SB cells after 96 hrs by MTT assay; assay type: functional, cell-based; outline: as §3
MDA-MB-435 = assay: Growth inhibition of human MDA-MB-435 cells after 48 hrs by sulforhodamine B assay; assay type: functional; details: MDA-MB-435, 48 h; outline: as §1
SK-MEL-28 [10] = assay: Cytotoxicity against human SK-MEL-28 cells after 96 hrs by MTT assay; assay type: functional, cell-based; details: SK-MEL-28, 96 h; outline: as §3
[11] = Cytotoxicity against human CRL7065 cells after 96 hrs by MTT assay; assay type: cell-based; details: CRL-7065, 96 h; outline: as §3
[12] = Growth inhibition of human MOLT4 cells after 48 hrs by sulforhodamine B assay; assay type: functional; details: MOLT-4, 48 h; outline: as §1
MDA-MB-468 = assay: Growth inhibition of human MDA-MB-468 cells after 48 hrs by sulforhodamine B assay; assay type: functional; details: MDA-MB-468, 48 h; outline: as §1
DU-145 = assay: Cytotoxicity against human DU145 cells after 96 hrs by MTT assay; assay type: functional, cell-based; details: DU-145, 96 h; outline: as §3
[13] = Growth inhibition of human EKVX cells after 48 hrs by sulforhodamine B assay; assay type: functional; outline: as §1
K562 [14] = assay: Antiproliferative activity against human K562 cells after 3 days incubation by alamar blue method; assay type: functional; outline: as §2
[15] = Growth inhibition of human RXF393 cells after 48 hrs by sulforhodamine B assay; assay type: functional; details: RXF 393, 48 h
WIL2-NS = assay: Cytotoxicity against human WIL2-NS cells after 96 hrs by MTT assay; assay type: functional, cell-based; outline: as §3
[16] = Cytotoxicity against human SKMES1 cells after 96 hrs by MTT assay; assay type: functional, cell-based; details: SK-MES-1, 96 h; outline: as §3
A549 = assay: Growth inhibition of human A549 cells after 48 hrs by sulforhodamine B assay; assay type: functional; details: A549, 48 h; outline: as §1
HCT-15 = assay: Growth inhibition of human HCT15 cells after 48 hrs by sulforhodamine B assay; assay type: functional; details: HCT-15, 48 h; outline: as §1
CCRF-CEM = assay: Cytotoxicity against human CCRF-CEM cells after 96 hrs by MTT assay; assay type: functional, cell-based; outline: as §3
MCF7 [17] = assay: Antiproliferative activity against human MCF7 cells after 3 days incubation by alamar blue method; assay type: functional; outline: as §2
[18] = Growth inhibition of human Hs 578T cells after 48 hrs by sulforhodamine B assay; assay type: functional; outline: as §1
SK-MEL-28 [19] = assay: Growth inhibition of human SK-MEL-28 cells after 48 hrs by sulforhodamine B assay; assay type: functional; details: SK-MEL-28, 48 h

## COc1ccc(-c2[nH]c3ccccc3c2/C=C(\C#N)S(=O)(=O)c2ccccc2)cc1
TK-10
  GI50: 4.8 µM
SN12C
  GI50: 1.5 µM
OVCAR-3
  GI50: 0.244 µM
HL-60 [1]
  Activity: Dose-dependent effect
HL-60 [1]; HL-60, 72 h
  GI50: 0.66 µM
MCF7 [2]
  EC50: > 100 µM
NCI-H226
  GI50: 2.8 µM
MDA-MB-231
  GI50: 0.649 µM
K562 [3]
  Activity: tde
HepG2
  EC50: 11 µM
Tubulin (Homo sapiens)
  Activity: Active
MCF7 [4]
  GI50: 0.398 µM
[5]
  GI50: 1.2 µM
HL-60 [6]
  Activity: 65.5%
HL-60 [6]; TDE = time-dependent effect
  Activity: tde
MCF7 [7]
  Activity: 40.4%
MCF7 [8]
  Activity: tde
[9]
  GI50: 1.3 µM
MRC5
  EC50: 73 µM
HOP-62
  GI50: 1 µM
CCRF-SB
  EC50: 0.3 µM
MDA-MB-435
  GI50: 0.203 µM
SK-MEL-28 [10]
  EC50: > 100 µM
[11]
  EC50: > 100 µM
[12]
  GI50: 0.871 µM
MDA-MB-468
  GI50: < 0.01 µM
DU-145
  EC50: 2 µM
[13]
  GI50: 1.3 µM
K562 [14]
  Activity: Dose-dependent effect
K562 [14]; K562, 72 h
  GI50: 5.28 µM
[15]
  GI50: 1 µM
WIL2-NS
  EC50: 0.4 µM
[16]
  EC50: 43 µM
A549
  GI50: 0.803 µM
HCT-15
  GI50: 0.554 µM
CCRF-CEM
  EC50: 0.3 µM
MCF7 [17]
  Activity: Dose-dependent effect
MCF7 [17]; MCF7, 72 h
  GI50: 5.6 µM
[18]
  GI50: 0.682 µM
SK-MEL-28 [19]
  GI50: 1.8 µM
